Sequences and labels used below:
B1: tRNA (parent)
chain: GUUCCGUUGGCGUAAUGGUAACGCGUCUCCCUCCUAAGGAGAAGACUGCGGGUUCGAGUCCCGUACGGAACG

Fewer inactive variants are shown than the library holds.

In the data set the parent is B1. As to the kind of experiment: yeast fitness relative to wild type (ratio to wild type); higher = fitter; tRNA-Arg(CCU), competitive growth, 37 C, YPD. The gist of the method:
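Gene amplicons from the start population and from each of six end populations were read by 100-nucleotide paired-end sequencing. Those end populations came from pooled Saccharomyces cerevisiae strains carrying tRNA-Arg(CCU) gene variants at the native locus, competed in YPD at 37°C for 24 hours. Fitness relative to wild type was worked out from changes in genotype frequencies. Genotypes needed ≥ 100 starting reads, and estimates < 0.5 were set to 0.5.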
In the case of GAUCCGUUGGCGUAAUGGUAACGCGUCACCCUCCUAAGGAGAAGACUGCGCGUUCGCGUCCCGUACGGAACG [U2A U28A G51C A57C], the yeast fitness is at most 0.5.
Next, GAUCCGUUGGCGUAAAGGUAACGCGUCUCCCUCCUAAGGAGAAGACUGCGGGUUCGAGUCCCGUAUGGGACG [U2A U16A C66U A69G]: at most 0.5; GAUCCGUUGGCGUAAUGGUAACGCGCCUCCCUCCUAAGGAGAAGACUGCGGGUUCGAGUCCCGUACGGAACG [U2A U26C]: 0.934; GAUCCGUUGGCGUAAUGGUAACGCGGCUCCCUCCUAAGGAGAAGACUGCGGGUUCGAGUCCCGUACGGAACG [U2A U26G]: 0.821.
As to GCUCCGUUGGCGUGAUGGUAACGCGUCUCCCUCCUAAGGAGCAGACUGCGGGUUCGAGUCCCGUACGGAACG [U2C A14G A42C], the yeast fitness was 0.575.
Take GCUCCGUUGGCGUGAUGGUAACGCGUCUACCUCCUAAGGAGAAGAGUGCGGGUUCGAGUCCCGUACGGAACG [U2C A14G C29A C46G]: the yeast fitness is at most 0.5.
Take GAUCCGUUGGCGAAAUGGUAACGAGUCUCACUCCUAAGGAGAAGACUGCGGGUUCGAGUCCCGUACGGAACG [U2A U13A C24A C30A]: the yeast fitness was at most 0.5.
For GCUCCGUUGGCGUCAUGGUAACGCGUCUCCCUCCUAAGGAGAAGAAUGCGGGUUCGAGUCCCGUGCGGAACG [U2C A14C C46A A65G], the yeast fitness was at most 0.5.
For GAUCCGUUGGCGUAAGGGUAACGCGUGUCCCUCCUAAGGAGAAGACUGGGGGUUCGAGUCCCGUACUGAACG [U2A U16G C27G C49G G67U], the yeast fitness is at most 0.5.
With GAUCCGUUGGCGUAAGGGUAACGCGUCUCCCUCCUAAGGACAAGACUGCGGGUUCGAGUCCCGUACGGAACG [U2A U16G G41C] the figure was 0.649; with GCUCCGUUGGCGUCAUGGUAACGCGUCUCCCUCCUAAGGAGAAGAAUGCGGGUUCGAGUCCCGUACGGAACG [U2C A14C C46A], at most 0.5.
Next, GCUCCGUUGGCGUCAUGGUAACGCGUCUCCAUCCUAAGGAGAAGACUGCGGGUUCGAGUCCCGUACGGAACG [U2C A14C C31A]: at most 0.5.
For GAUCCGUUGGCGUAACGGUAACGCGUCUCACUCCUAAGGAGAAGACUGCGGGUUCGAGUCCCGUACGGAACG [U2A U16C C30A], the yeast fitness is 0.558.
In the case of GAUCCGUUGGCGUAACGGUAACGCGUCUCCCUCCUAAGGAGAAGACUGCGGGUUCGAGUCCCGUACGAAACG [U2A U16C G68A], the yeast fitness was at most 0.5.
In the case of GAUCCGUUGGCGUAAUGGUAACGCGUCUCCCACCUAAGGAGAAGACUGCGGGUUCGAGUCCGGUACGGAACG [U2A U32A C62G], the yeast fitness amounted to 0.509.
With GAUCCGUUGGCGUAAGGGUAACGCGUCUCCCUCCUAAGGAGAAGACUGCCGGUUUGAGUGCCGUACGGGACG [U2A U16G G50C C55U C60G A69G] the figure was at most 0.5; with GAUCCGUUGGCGUAAGGGUAACGCGUCUCCCUCCUAAGGAGAAGACUGCGGGUUCGAGUCCCGUACGGACCG [U2A U16G A70C], 0.835; with GAUCCGUUGGCGUAACGGUAACGCGUCUCACUCCUAAGGAGAAGACUGCGGGUUCGAGUCGCGUACGGAACG [U2A U16C C30A C61G], at most 0.5.
For the variant GCUCCGUUGGCGUGAUGGUAACGCGUCUCCCUCCUAAGGAGAAGAUUGCGGGUUCGAGUACCGUACGGAACG [U2C A14G C46U C60A], the yeast fitness is at most 0.5.
GAUCCGUUGGCGUAAUGGUAACGCGUCUCCCCACUAAGGAGAAGACUGCGCGUUCGAGUCCCGUACGAAACG [U2A U32C C33A G51C G68A]: the yeast fitness is at most 0.5.
Next, GAUCCGUUGGCGUAAAGGUAACGCGUCUCCGUCCUAAGGAGAAGACUGCGGGUUCGAGUCCCGUACGGAACG [U2A U16A C31G]: 0.875.
Consider GCUCCGUUGGCGUGAUGGUAAAGCGUAUUCCUCCUAAGGAGCAGACUGCGGGUUCGAGUCCCGUACGGAACG [U2C A14G C22A C27A C29U A42C], for which the yeast fitness is at most 0.5.
In the case of GCUCCGUUGGCGUCAUGGUAACGCGUCUCCCUCCUAAGAAGAAGACUGCGGGUUCGAGUCCCGUACGGAACG [U2C A14C G39A], the yeast fitness was at most 0.5.
With GAUCCGUUGGCGUAAUGGUAACGCGUCACCCUCCUAAGGAGAAGACUGCGGGUUGGAGUCCCGUACGGAGCG [U2A U28A C55G A70G] the figure was at most 0.5; with GAUCCGUUGGCGUAACGGUAACGCGUCUCACUCCUAAGGAGAAGACUGCGGGUUCGAGUCCCGUACGGCACG [U2A U16C C30A A69C], 0.544.
With GAUCCGUUGGCGUAAUGGUAACGCGUCACCCUCCUACGGAGAAGACUGCGGGUUCGAGUCCCGCGCGGAACG [U2A U28A A37C U64C A65G] the figure was at most 0.5; with GAUCCGUUGGCGAAAUGGUAACGCGUCUUCCUCCAAAGGAGAAGACUGCGGGUUCGAGUUCCGUACGGAACG [U2A U13A C29U U35A C60U], at most 0.5.
As for GAUCCGUCGGCGUAAUGGUAACGCGUCUCGCUCCUAAGGAGAAGACUGCGGGUUCGAGACCCGAACGGAACG [U2A U8C C30G U59A U64A], the yeast fitness is 0.569.
As for GAUCCGUUGGCGUAAAGGUAACGCGUCUCCCUCCUAAGGAGAAGACUGCGGGUUCGAGUCCCGUACGGAACG [U2A U16A], the yeast fitness worked out at 0.989.
With GAUCCGUUGGCGUAACGGUAACGCGUCUCCCUCCUAAGGAGAAGACUGCGGGUUCGAGUCCCGUACGGAACG [U2A U16C] the figure was 0.88.
With GCUCCGUUGGCGUCAUGGUAACGCGUCUCCCUCCUAUGGCGAAGACUGCGGGUUCGAGUCCCGUACGGAACG [U2C A14C A37U A40C] the figure was at most 0.5.
With GAUCCGUUGGCGGGAUGGUAACGCGUCACCCUCCUUAGGAGAAGUCUGCGGGUUCGGGUCCCGUACGGAACG [U2A U13G A14G U28A A36U A45U A57G] the figure was at most 0.5; with GAUCCGUUGGCGUAAUGGAAACGCGUCUCCCUCCUAAGGAGAAGACUGCGGGUUCGAGUCCCGUACGGAACG [U2A U19A], 0.931; with GAUCCGUUGGCGUAAUGGUAACGCGUCUCCCUCCUAAGGAGAAGACUGCGGGUACGAGUCCCGUUCGGAACG [U2A U54A A65U], at most 0.5.
Regarding GAUCCGUUGGCGUAAUGGUAACGCGUCCCCCUCCUAAGGACAAGACUGCGGGUACGAGUCCCGUACGGAACG [U2A U28C G41C U54A], the yeast fitness stood at 0.56.
As to GAUCCGUUGGCGCAAAGGUAACGCGUCUCCCUCCUAAGGAGAAGACUGCGGGUUCCGGUCCUGUACGGAACG [U2A U13C U16A G56C A57G C62U], the yeast fitness was found to be 0.528.
Next, GAUCCGUUGGCGUAAUGGUAACGCGUCUCCCUCCUAAGGAGAAGACGGCCGGUUCGAGUCCCGUACGGAACG [U2A U47G G50C]: at most 0.5; GAUCCGUUGGCGACAUGGUAACGCGUCUCCCUUCUAAGGAGAAGACUGCGGGUUCGAGUCCCGUACGGAACG [U2A U13A A14C C33U]: at most 0.5.

(Values after the RNAGym collection of RNA variant scans (doi:10.1126/science.aae0568).)
